Assay results pooled from the literature.
Target: TGF-beta receptor type-1 (TGFBR1, Homo sapiens, UniProt P36897)
Residues used in one study (P36897 1-503): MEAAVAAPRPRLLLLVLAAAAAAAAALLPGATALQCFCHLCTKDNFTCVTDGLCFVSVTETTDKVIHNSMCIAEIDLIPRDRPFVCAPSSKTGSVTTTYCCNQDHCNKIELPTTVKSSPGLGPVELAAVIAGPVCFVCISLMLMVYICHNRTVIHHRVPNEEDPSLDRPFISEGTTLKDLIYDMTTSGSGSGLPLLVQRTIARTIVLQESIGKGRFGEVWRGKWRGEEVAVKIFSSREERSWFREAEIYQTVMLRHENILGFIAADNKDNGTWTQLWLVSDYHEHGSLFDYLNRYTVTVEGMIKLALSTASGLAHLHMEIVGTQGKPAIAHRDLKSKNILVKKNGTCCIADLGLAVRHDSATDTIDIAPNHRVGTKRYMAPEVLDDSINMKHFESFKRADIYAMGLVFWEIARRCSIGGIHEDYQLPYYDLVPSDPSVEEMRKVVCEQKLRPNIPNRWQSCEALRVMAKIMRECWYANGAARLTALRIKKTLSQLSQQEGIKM

SMILES | effect on | mode | method | tested at | quantity | result
C[C@H](c1cccc(C#N)c1)n1cc(Cl)cc(C(N)=O)c1=N | cell-free assay | – | competition with immobilised ligand | 1 µM | remaining binding | 100%
COc1cccc(F)c1Cn1cnc(-c2ccc(F)cc2)c1-c1ccncc1 | cell-free assay | – | TR-FRET | 1 µM | inhibition | 20%
Cc1ccc(C(=O)Nc2ccc(CN3CCN(C)CC3)c(C(F)(F)F)c2)cc1C#Cc1cnc2cccnn12 | cell-free assay | – | – | 23.5 nM | remaining signal | 98%
CC(C)(O)[C@H]1CC[C@H](Nc2ccc3ncc(-c4cccc(C(F)(F)F)c4)n3n2)CC1 | enzyme activity | inhibitor | – | 1 µM | remaining activity | 108%
COc1cc(/C=C/C(=O)CC(=O)/C=C/c2ccc(O)c(OC)c2)ccc1O | enzyme activity | inhibitor | – | 1 µM | activity vs control | 82%
Nc1ncnc2occ(-c3ccc(NC(=O)Nc4cc(C(F)(F)F)ccc4F)cc3)c12 | cell-free assay | – | – | 20 µM | remaining signal | 52%
Cc1ccc(Nc2nccc(N(C)c3ccc4c(C)n(C)nc4c3)n2)cc1S(N)(=O)=O | cell-free assay | – | – | 0.5 µM | remaining signal | 103%
Cc1ccc(NC(=O)c2ccc(C)c(C(F)(F)F)c2)cc1C#Cc1nn(C2CCC(O)CC2)c2ncnc(N)c12 (stereo not shown) | cell-free assay | – | – | 10 µM | remaining signal | 105%
CO[C@H]1CC[C@H](CNc2ccc(S(=O)(=O)NC(=O)c3ccc(N4CCN(CC5=C(c6ccc(Cl)cc6)CC(C)(C)CC5)CC4)cc3Oc3cnc4[nH]ccc4c3)cc2[N+](=O)[O-])CC1 | cell-free assay | – | competition with immobilised ligand | 1 µM | remaining binding | 84%
Fc1ccc(-c2ncn(C3=CCCCC3)c2-c2ccncc2)cc1 | cell-free assay | – | TR-FRET | 1 µM | inhibition | 19%
c1ccc(-c2[nH]ncc2-c2ccnc3ccccc23)nc1 | cell-free assay | – | – | 0.5 µM | remaining signal | 41.6%
CCN(CC)c1ccc(C2=NNC(=O)CC2C)cc1[N+](=O)[O-] (stereo not shown) | enzyme activity | inhibitor | – | 10 µM | remaining activity | 89%
O=C1NC(=O)c2cc(Nc3ccc(F)cc3)c(Nc3ccc(F)cc3)cc21 | cell-free assay | – | – | 0.5 µM | remaining signal | 98.1%
CC(=O)C1=C(C)N(c2cccc(C(F)(F)F)c2)C(=O)N[C@@H]1c1ccc(C#N)nc1 | cell-free assay | – | competition with immobilised ligand | 1 µM | remaining binding | 99.2%
Fc1ccc(-c2ncn(-c3ccc(-c4ccccc4)cc3)c2-c2ccncc2)cc1 | cell-free assay | – | TR-FRET | 1 µM | inhibition | 15%
O=C(CSc1nc2nccnc2c(=O)n1CCc1ccccc1)Nc1nccs1 | enzyme activity | inhibitor | – | 10 µM | inhibition | 1%
Cc1cccc(-c2[nH]c(C(C)(C)C)nc2-c2ccc3c(c2)OCO3)n1 | cell-free assay | – | – | 0.5 µM | remaining signal | 35.8%
CN(C)c1ncnc(-c2ccc3nc(Nc4cc(CN5CCN(C(=O)CC(F)(F)F)CC5)ccn4)[nH]c3c2)c1Cl | cell-free assay | – | competition with immobilised ligand | 1 µM | remaining binding | 100%
COc1cc(-c2cc(-c3ccc(N4CCNCC4)cc3)cnc2C)cc(OC)c1OC | enzyme activity | inhibitor | – | 1 µM | inhibition | 32%
C#Cc1cccc(Nc2ncnc3cc(OCCOC)c(OCCOC)cc23)c1 | cell-free assay | – | – | 0.5 µM | remaining signal | 99.1%
NS(=O)(=O)c1cc(NC(=O)Cc2ccccc2)ccc1Oc1cccc(Cl)c1 | cell-free assay | – | competition with immobilised ligand | 1 µM | remaining binding | 100%
Fc1ccc(-c2c(-c3ccncc3)ncn2-c2ccc3ccccc3c2)cc1 | cell-free assay | – | TR-FRET | 1 µM | inhibition | 21%
CCCCN(CCCC)C(=O)CN1C[C@H](c2cc(OC)c3c(c2)OCO3)[C@@H](C(=O)O)[C@@H]1CC(C)(C)CCC | cell-free assay | – | competition with immobilised ligand | 1 µM | remaining binding | 98.6%
CC(C)(C)c1nc2c(s1)c1nc(N)ncc1c1ccc(NS(=O)(=O)c3c(F)cccc3F)c(F)c12 | enzyme activity | inhibitor | radiometric | 1 µM | remaining activity | 102%
Cc1cc(-n2nc(Cc3cc(F)cc(C(F)(F)F)c3)nc2C)ccc1C(N)=O | cell-free assay | – | competition with immobilised ligand | 1 µM | remaining binding | 94%
Cc1sc(C(=O)NC2COC2)cc1-n1cc(NC(=O)Nc2c(F)cccc2Cl)cn1 | enzyme activity | inhibitor | – | 10 µM | remaining activity | 104%
O=C(O)c1cc(-c2ccc(C3CCNCC3)cc2)c2ccc(-c3ccc(C(F)(F)F)cc3)cc2c1 | cell-free assay | – | competition with immobilised ligand | 1 µM | remaining binding | 81%
CCOc1cc(-c2nncn2C)ccc1Nc1ncc2cc(C)nc(NCC(C)(C)C)c2n1 | cell-free assay | – | TR-FRET | 1 µM | inhibition | ≤ 15%
